Experimental data from PMC9293343 (Chemmedchem, 2021).

Experiments:
[1] = target: T1, Neh1 (residues 445–523, Neh1‐ΔLZIP) domain of NRF2 (Homo sapiens, UniProt Q16236); assay: 1H-15N HSQC small-molecule titration; format: binding
T1 sequence (Q16236 445-523): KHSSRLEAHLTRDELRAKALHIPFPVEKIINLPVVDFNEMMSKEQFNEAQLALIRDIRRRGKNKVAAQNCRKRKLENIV
How it was run: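 15N-labelled human NRF2 residues 445–523 were expressed in E. coli BL21(DE3) with TEV-cleaved MBP/His tags and used at 50 μM in 50 mM sodium phosphate pH 6.5, 150 mM NaCl, 1 mM DTT. Test compound (50 mM DMSO-d6 stock) was titrated to final 0.250, 0.750, 1.5 and 2.0 mM, with 1H-15N HSQC at each step. Combined 1HN/15N CSPs were fitted per residue by nonlinear least squares for KD.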

Neh1‐ΔLZIP = target: T2, Neh1‐ΔLZIP (Homo sapiens, UniProt Q16236); format: binding; details: 0.750 mM compound 2, ARE DNA 0.10, 0.20, 0.30 mM, 50 μM protein
T2 sequence (Q16236 445-523): T1 sequence (Q16236 445-523)

In the case of `O=C(O)COc1ccc(-c2ccccc2)cc1Br` [Compound 2, 2‐((3‐bromo‐[1,1’‐biphenyl]‐4‐yl)oxy)acetic acid], the Kd ([1]; KD, from CSP values using equation (1), average over R499, D500, R503) is reported as 1.7 ± 0.1 mM, the “chemical shift change of side chain amide nitrogen Nδ2 of N482, measured value” ([1]; at approximately 50–60 % protein fraction bound) is reported as 0.64 ppm and the “CSP, backbone amide of N482” value ([1]; upon addition of compound 2) is reported as 0.04 ppm. For the same compound, the “replacement of compound by ARE DNA (competition)” value (Neh1‐ΔLZIP) was “final spectrum which is very close to the spectrum of Neh1‐ΔLZIP bound to ARE”.
